Measured values pooled from the literature.
Target: Testis-specific serine/threonine-protein kinase 1 (TSSK1B, Homo sapiens, UniProt Q9BXA7)
Sequence (Q9BXA7 1-367, as in one of the studies): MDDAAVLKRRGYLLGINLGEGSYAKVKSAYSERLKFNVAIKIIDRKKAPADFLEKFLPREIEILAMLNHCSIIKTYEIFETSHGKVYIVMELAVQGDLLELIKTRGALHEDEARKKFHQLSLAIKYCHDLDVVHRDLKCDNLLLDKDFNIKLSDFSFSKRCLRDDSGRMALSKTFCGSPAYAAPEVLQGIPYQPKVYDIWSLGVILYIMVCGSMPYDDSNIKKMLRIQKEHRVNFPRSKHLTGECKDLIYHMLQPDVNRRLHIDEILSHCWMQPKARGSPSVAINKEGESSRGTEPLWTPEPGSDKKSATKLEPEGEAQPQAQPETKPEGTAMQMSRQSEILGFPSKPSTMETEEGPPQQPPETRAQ

Structure (SMILES)	assay	setting	quantity	value
Cn1cncc1[C@@](O)(COc1ccc(C#N)cc1-c1ccc(OC(F)(F)F)cc1)c1ccc(C#N)cc1	cell-free assay, competition with immobilised ligand	1 µM	remaining binding	70%
Cc1nn(C)cc1-c1nc2c(N3CCN(Cc4ccc(Cl)cc4)CC3)c(Cl)cnc2[nH]1	binding, competition with immobilised ligand	1 µM	remaining binding	100%
O=c1[nH]c2ccccc2n1C1CCN(Cc2ccc(-c3[nH]c4cc5ncnc5cc4nc3-c3ccccc3)cc2)CC1	cell-free assay	0.5 µM	remaining signal	96.5%
Nc1ncc(-c2nc(N3CCOCC3)nc(N3CCOCC3)n2)c(C(F)F)n1	binding, competition with immobilised ligand	10 µM	remaining binding	100%
COc1cc(Nc2ncc(F)c(Nc3ccc4c(n3)NC(=O)C(C)(C)O4)n2)cc(OC)c1OC	binding	10 µM	inhibition	97%
Cn1cc(-c2cc(F)cc(N3CCn4c(cc5c4CCCC5)C3=O)c2CO)cc(Nc2ccc(N3CCN(C4COC4)CC3)cn2)c1=O	enzyme activity, inhibitor	0.1 µM	inhibition	9%
COc1ncccc1-c1cnn2ccc(N3CCN(C(=O)OC(C)C)CC3)nc12	binding, competition with immobilised ligand	1 µM	remaining binding	54%
CC(C)(C)c1cc(C=C(C#N)C#N)cc(Br)c1O	enzyme activity, inhibitor	0.5 µM	remaining activity	95.6%
N#CC1(c2ccccn2)CCN(Cc2cc(C(=O)O)c(=O)n3ccccc23)CC1	cell-free assay, competition with immobilised ligand	1 µM	remaining binding	74%
Cn1cc(-c2cccc(N3CCc4c(sc5c4CC(C)(C)C5)C3=O)c2CO)cc(Nc2ccncn2)c1=O	enzyme activity, inhibitor	1 µM	inhibition	5%
